Experimental data reported in publication PMC5884014 (Neoplasia (New York, N.Y.), 2017).
Marks after values point to notes of the source that are not given here.

Legend:
FHC = assay: Cytotoxicity assay; format: cell-based, human; conditions: Homo sapiens, FHC, 72 h
HCT116 = assay: Cytotoxicity assay; format: cell-based, human; conditions: Homo sapiens, HCT-116, 72 h
RKO = assay: Cytotoxicity assay; format: cell-based, human; conditions: Homo sapiens, RKO, 72 h
LS174T = assay: Cytotoxicity assay; format: cell-based, human; conditions: Homo sapiens, LS174T, 72 h
LoVo = assay: Cytotoxicity assay; format: cell-based, human; conditions: Homo sapiens, LoVo, 72 h
Colo205 = assay: Cytotoxicity assay; format: cell-based, human; conditions: Homo sapiens, COLO 205, 72 h
DLD-1 = assay: Cytotoxicity assay; format: cell-based, human; conditions: Homo sapiens, DLD-1, 72 h
HT-29 = assay: Cytotoxicity assay; format: cell-based, human; conditions: Homo sapiens, HT-29, 72 h
SW620 = assay: Cytotoxicity assay; format: cell-based, human; conditions: Homo sapiens, SW-620, 72 h
Caco-2 = assay: Cytotoxicity assay; format: cell-based; conditions: Homo sapiens, Caco-2, 72 h
H3347 = assay: Cytotoxicity assay; format: cell-based, human; conditions: Homo sapiens, H3347, 72 h
RKO cells [1] = assay: Comet and modified comet assays; format: cell-based, human; conditions: 24 h, SL-1 0.75 μM, 5-FU […], alone or combined
Method in brief: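 RKO cells were exposed to the test compound and/or 5-FU for 24 h and then processed by comet assay. The read-out was tail moment, reported as means ± SD (n = 3) and compared by Student's t test. Synergy on tail moment was expressed as a combination index (CI).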

RKO cells [2] = assay: Annexin V staining assay; format: cell-based, human
[3] = Toxicology examination: complete blood counts; format: in vivo; conditions: ICR mice, 5-FU 50 mg/kg i.p., SL-1 30, oxaliplatin 7.5, cisplatin 7.5 mg/kg i.v.
[4] = Toxicology examination: serum biochemistry; format: in vivo; conditions: ICR mice, 5-FU 50 mg/kg i.p., SL-1 30, oxaliplatin 7.5, cisplatin 7.5 mg/kg i.v.
[5] = tested on: HexA-rev and HexB-rev fragments; assay: Guanine-N7 alkylation, Maxam-Gilbert method; format: binding; conditions: 3'-end-labeled DNA, 37°C, 2 h, pH 7.4
Method in brief: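 Sixty-four symmetrical hexanucleotide fragments (HexA-rev, HexB-rev) were 3′-end-labelled, gel-purified on polyacrylamide, and reacted with the test compound. Guanine-N7 alkylation sites were mapped by the Maxam-Gilbert method. A weighted consensus sequence logo was generated with Seq2Logo 3.4.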

O=c1[nH]cc(F)c(=O)[nH]1 [5-FU, 5-fluorouracil]
IC50 (FHC): 21.9 ± 2.49 µM | IC50 (HCT116): 2.88 ± 0.33 µM | IC50 (RKO): 6.15 ± 1.63 µM | IC50 (LS174T): 18.6 ± 0.26 µM | IC50 (LoVo): 25.8 ± 0.74 µM | IC50 (Colo205): 6.8 ± 3.05 µM | IC50 (DLD-1): 16.9 ± 5.3 µM | IC50 (HT-29): 2.27 ± 0.41 µM | IC50 (SW620): 18.5 ± 4.05 µM | IC50 (Caco-2): > 50 µM | IC50 (H3347): 5.89 ± 0.5 µM | tail moment (RKO cells [1]): 3.9 ± 0.4 μm | mode of cell death (RKO cells [2]): mainly caused necrotic cell death | BASO ([3]; 2 days): 0.01 ± 0.01 10^9/l | EO ([3]; 2 days): 0.06 ± 0.01* 10^9/l | HCT ([3]; 2 days): 27.94 ± 3.75 % | HGB ([3]; 2 days): 10.58 ± 2.62 g/dL | LYMPH ([3]; 2 days): 4.22 ± 0.45 10^9/l | MCH ([3]; 2 days): 14.94 ± 3.04 pg | MCHC ([3]; 2 days): 27.50 ± 4.71 g/dL | MCV ([3]; 2 days): 57.06 ± 3.75 fL | MONO ([3]; 2 days): 0.02 ± 0.01 10^9/l | NEUT ([3]; 2 days): 0.78 ± 0.40 10^9/l | PLT ([3]; 2 days): 873.00 ± 141.40** 10^9/l | RBC ([3]; 2 days): 4.98 ± 1.72* 10^12/l | WBC ([3]; 2 days): 5.09 ± 0.23 10^9/l | BASO ([3]; 14 days): 0.01 ± 0.01 10^9/l | EO ([3]; 14 days): 0.08 ± 0.01*** 10^9/l | HCT ([3]; 14 days): 45.53 ± 1.61 % | HGB ([3]; 14 days): 13.08 ± 0.25 g/dL | LYMPH ([3]; 14 days): 2.62 ± 0.94 10^9/l | MCH ([3]; 14 days): 16.25 ± 0.35 pg | MCHC ([3]; 14 days): 28.73 ± 0.48 g/dL | MCV ([3]; 14 days): 56.48 ± 1.73 fL | MONO ([3]; 14 days): 0.06 ± 0.10 10^9/l | NEUT ([3]; 14 days): 0.64 ± 0.17 10^9/l | PLT ([3]; 14 days): 745.75 ± 116.31* 10^9/l | RBC ([3]; 14 days): 8.06 ± 0.24*** 10^12/l | WBC ([3]; 14 days): 3.40 ± 1.21 10^9/l | ALP ([4]; 2 days): 359.25 ± 72.22 U/l | ALT ([4]; 2 days): 23.25 ± 4.97 U/l | AST ([4]; 2 days): 63.50 ± 13.24 U/l | BUN ([4]; 2 days): 23.65 ± 1.50 mg/dL | CRE ([4]; 2 days): 0.23 ± 0.1 mg/dL | GLU ([4]; 2 days): 577.25 ± 36.55 mg/dL | ALP ([4]; 14 days): 177.50 ± 119.69 U/l | BUN ([4]; 14 days): 22.20 ± 3.42 mg/dL | CRE ([4]; 14 days): 0.25 ± 0.10 mg/dL | GLU ([4]; 14 days): 244.00 ± 86.63 mg/dL | GOT/AST ([4]; 14 days): 53.00 ± 3.56 U/l | GPT/ALT ([4]; 14 days): 46.50 ± 7.85 U/l

Cc1ccc(Nc2c3ccccc3nc3c(C)cccc23)cc1NC(=O)Nc1ccc(N(CCCl)CCCl)cc1 [BO-1051]
consensus sequence / binding pattern of guanine-N7 alkylation [5]: no distinct binding sequence

CN(C)CCNC(=O)c1cccc(NC(=O)Nc2ccc(N(CCCl)CCCl)cc2)c1.Cl [BO-1055]
consensus sequence / binding pattern of guanine-N7 alkylation [5]: no distinct binding sequence
